Measured values published in ChEMBL document CHEMBL3352170, “Sulfonamides as multifunctional agents for Alzheimer's disease” (Bioorg Med Chem Lett, 2015).
Calls of active or inactive are those of the source. The calls are words filed in the database; no cut-off is given here.

Assays:
[1] = molecular target: Amyloid-beta precursor protein (Homo sapiens) (UniProt P05067); test: Inhibition of Amyloid beta (1 to 42) (unknown origin) oligomer assembly at Abeta:compound ratio of 0.0002 after 30 mins by single-site ELISA assay
Amyloid-beta precursor protein (Homo sapiens), sequence (P05067 whole entry): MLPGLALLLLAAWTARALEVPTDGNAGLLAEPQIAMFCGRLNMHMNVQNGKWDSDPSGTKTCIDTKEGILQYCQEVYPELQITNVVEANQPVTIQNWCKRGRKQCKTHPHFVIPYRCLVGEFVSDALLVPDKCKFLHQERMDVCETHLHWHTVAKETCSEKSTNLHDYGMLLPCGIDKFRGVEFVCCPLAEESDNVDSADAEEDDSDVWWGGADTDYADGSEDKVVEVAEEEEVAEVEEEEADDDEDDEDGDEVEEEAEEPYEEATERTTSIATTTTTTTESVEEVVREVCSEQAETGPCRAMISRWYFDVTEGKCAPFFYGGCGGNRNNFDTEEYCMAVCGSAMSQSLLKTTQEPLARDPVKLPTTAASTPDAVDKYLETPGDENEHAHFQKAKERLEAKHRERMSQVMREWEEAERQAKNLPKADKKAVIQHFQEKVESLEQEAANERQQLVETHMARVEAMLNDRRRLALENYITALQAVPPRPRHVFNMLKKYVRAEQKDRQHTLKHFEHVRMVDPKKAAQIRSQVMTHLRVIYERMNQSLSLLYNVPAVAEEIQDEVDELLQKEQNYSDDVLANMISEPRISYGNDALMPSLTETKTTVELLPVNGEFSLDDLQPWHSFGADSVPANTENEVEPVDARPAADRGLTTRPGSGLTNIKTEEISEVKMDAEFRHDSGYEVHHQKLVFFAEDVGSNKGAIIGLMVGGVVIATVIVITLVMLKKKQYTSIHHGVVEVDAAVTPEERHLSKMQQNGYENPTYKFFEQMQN
Outline: (§1)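 Oligomer formation was read in a single-site streptavidin-based assay using biotinyl-Aβ(1–42) at 0.01 µM. Aβ/inhibitor ratio was 0.0002, with 30 min incubation.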

[2] = molecular target: Amyloid-beta precursor protein (Homo sapiens) (UniProt P05067); test: Inhibition of Amyloid beta (1 to 40) (unknown origin) fibril formation at Abeta:compound ratio of 1:10 after 4 days by Thioflavin-T fluorescence assay
Outline: (§2)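 Aβ fibrillogenesis was measured by quantitative Thioflavin-T fluorescence with Aβ at 100 µM and Aβ:inhibitor at 1:10, or 1:1 for one compound. Signal was normalized to the fluorescence of the inhibitor-free control.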

[3] = molecular target: Amyloid-beta precursor protein (Homo sapiens) (UniProt P05067); test: Stimulation of Amyloid beta (1 to 40) (unknown origin) fibril formation at Abeta:compound ratio of 1:10 after 4 days by Thioflavin-T fluorescence assay; outline: as §2
Cholinesterase [4] = molecular target: T1, Cholinesterase (Homo sapiens, UniProt P06276); test: Inhibition of BuChE (unknown origin) assessed as reduction in S-butyrylthiocholine chloride hydrolysis at 10 uM after 15 mins by Ellman method
T1 sequence (P06276 whole entry): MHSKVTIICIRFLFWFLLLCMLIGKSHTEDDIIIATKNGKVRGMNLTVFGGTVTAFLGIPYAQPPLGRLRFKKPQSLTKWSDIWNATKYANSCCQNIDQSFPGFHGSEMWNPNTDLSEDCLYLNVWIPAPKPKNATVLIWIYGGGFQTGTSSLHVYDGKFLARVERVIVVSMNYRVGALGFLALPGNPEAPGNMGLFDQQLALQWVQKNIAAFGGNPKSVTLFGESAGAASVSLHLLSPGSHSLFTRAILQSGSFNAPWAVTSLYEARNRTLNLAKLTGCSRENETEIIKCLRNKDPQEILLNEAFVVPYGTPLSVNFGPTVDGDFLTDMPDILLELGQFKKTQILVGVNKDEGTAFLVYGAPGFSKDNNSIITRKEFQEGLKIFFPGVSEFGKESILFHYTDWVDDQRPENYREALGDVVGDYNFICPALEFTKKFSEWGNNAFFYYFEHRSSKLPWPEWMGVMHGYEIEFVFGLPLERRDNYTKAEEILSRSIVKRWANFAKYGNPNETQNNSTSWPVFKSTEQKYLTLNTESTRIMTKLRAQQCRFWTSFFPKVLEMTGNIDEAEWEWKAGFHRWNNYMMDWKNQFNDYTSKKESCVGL
Outline: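 Single-concentration screen of the commercial and synthetic sulfonamides. Read-out is percent inhibition of BuChE activity. Galanthamine serves as the reference standard.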

Cholinesterase [5] = molecular target: T1, Cholinesterase; test: Inhibition of BuChE (unknown origin) assessed as reduction in S-butyrylthiocholine chloride hydrolysis after 15 mins by Ellman method
[6] = molecular target: Amyloid-beta precursor protein (Homo sapiens) (UniProt P05067); test: Stimulation of Amyloid beta (1 to 42) (unknown origin) oligomer assembly at Abeta:compound ratio of 0.0002 after 30 mins by single-site ELISA assay; outline: as §1
[7] = molecular target: Amyloid-beta precursor protein (Homo sapiens) (UniProt P05067); test: Inhibition of Amyloid beta (1 to 40) (unknown origin) fibril formation at Abeta:compound ratio of 1:10 after 4 days by atomic force microscopy
Outline: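 Aβ(1–40) was incubated for 4 days with or without inhibitor, at 100 µM Aβ and Aβ:inhibitor 1:10. Fibril morphology was imaged by atomic force microscopy against a solvent-treated control.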

[8] = Antioxidant activity assessed as DPPH radical scavenging activity at 10 uM after 30 mins; assay type: physicochemical; conditions: 0.5 h
[9] = molecular target: Amyloid-beta precursor protein (Homo sapiens) (UniProt P05067); test: Inhibition of Amyloid beta (1 to 40) (unknown origin) fibril formation at Abeta:compound ratio of 1:1 after 4 days by Thioflavin-T fluorescence assay; conditions: concentration not given here; outline: as §2
Acetylcholinesterase = Acetylcholinesterase (Homo sapiens, UniProt P22303); test: Inhibition of AChE (unknown origin) assessed as reduction in acetylthiocholine iodide hydrolysis after 15 mins by Ellman method
Acetylcholinesterase, sequence (P22303 whole entry): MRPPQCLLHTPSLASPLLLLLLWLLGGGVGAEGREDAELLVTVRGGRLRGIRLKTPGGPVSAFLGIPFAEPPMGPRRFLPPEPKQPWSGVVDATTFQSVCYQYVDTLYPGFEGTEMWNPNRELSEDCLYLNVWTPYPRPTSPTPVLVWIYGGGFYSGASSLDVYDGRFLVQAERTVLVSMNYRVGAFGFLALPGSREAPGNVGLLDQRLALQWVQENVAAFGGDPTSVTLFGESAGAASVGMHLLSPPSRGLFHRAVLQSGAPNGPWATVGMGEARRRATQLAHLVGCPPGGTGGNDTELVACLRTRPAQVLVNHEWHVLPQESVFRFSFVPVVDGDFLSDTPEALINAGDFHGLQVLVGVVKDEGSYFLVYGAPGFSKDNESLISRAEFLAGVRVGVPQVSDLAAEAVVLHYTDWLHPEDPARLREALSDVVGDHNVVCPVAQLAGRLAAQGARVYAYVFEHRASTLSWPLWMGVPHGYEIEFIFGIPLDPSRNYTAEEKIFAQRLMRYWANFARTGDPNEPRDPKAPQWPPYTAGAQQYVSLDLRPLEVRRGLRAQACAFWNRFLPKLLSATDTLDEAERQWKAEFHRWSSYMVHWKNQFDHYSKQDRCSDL

Structure (SMILES)	inhibition [1]	inhibition [2]	Activity [3]	inhibition (Cholinesterase [4]) [%]	Activity [6]	further results
O=C(NCCCCNC(=O)c1ccc2ccccc2c1)c1ccc2ccccc2c1	99%	Active				
NS(=O)(=O)c1ccccc1Br	< 54%		Active			
O=C1NS(=O)(=O)c2ccccc21 [SACCHARIN]	< 54%		Active	73		IC50 (Cholinesterase [5]): 3600 nM
CCN(CC)CCCN1C(=O)c2ccccc2S1(=O)=O	< 54%		Active			
O=S(=O)(CCCN1CCOCC1)NCCNc1cccc2ccccc12		Active			Active	
COc1ccc(S(N)(=O)=O)cc1	< 54%		Active			
O=S(=O)(CCCN1CCN(c2ncccn2)CC1)NCCNc1cccc2ccccc12		Active			Active	
O=C(CCC(=O)NCCNc1cccc2ccccc12)NCCNc1cccc2ccccc12	50%	Active				
O=S(=O)(CCCN1CCC(c2ccccc2)CC1)NCCNc1cccc2ccccc12				58	Active	IC50 (Cholinesterase [5]): 5080 nM; inhibition [7]: Active; inhibition ([2]; concentration not given here): 87%
O=C1c2ccccc2S(=O)(=O)N1CCCN1CCN(Cc2ccccc2)CC1	inactive		Active			
Oc1ccc(/C=C/c2cc(O)cc(O)c2)cc1 [RESVERATROL]						Activity [8]: Active
O=S(=O)(CCCCl)NCCNc1cccc2ccccc12		Active			Active	
O=S(=O)(CCCNCCc1c[nH]c2ccccc12)NCCNc1cccc2ccccc12		Active		> 80	Active	
O=C1c2ccccc2S(=O)(=O)N1CCCN(CCO)CCO	< 54%		Active			
NS(=O)(=O)c1ccc([N+](=O)[O-])cc1	< 54%		Active			
O=S(=O)(CCCN1CCC(Cc2ccccc2)CC1)NCCNc1cccc2ccccc12				> 40	Active	inhibition ([2]; concentration not given here): 60%
O=S(=O)(CCCNCCNc1cccc2ccccc12)NCCNc1cccc2ccccc12				99	Active	IC50 (Cholinesterase [5]): 930 nM; inhibition [9]: 45%
O=S(=O)(CCCN1CCC(O)CC1)NCCNc1cccc2ccccc12					Active	inhibition ([2]; concentration not given here): 64%
Cl.O=S(=O)(CCCN(CCO)CCO)NCCNc1cccc2ccccc12		Active			Active	Activity [8]: Active
CC(C(O)c1ccccc1)N(C)CCCS(=O)(=O)NCCNc1cccc2ccccc12.Cl (centres undefined)		Active		> 40	Active	Activity [8]: Active
O=S(=O)(CCCN1CCN(c2ccccc2)CC1)NCCNc1cccc2ccccc12		Active		> 40	Active	
O=C1c2ccccc2S(=O)(=O)N1CCO	< 54%		Active			
O=S(=O)(CCCN1CCN(c2ccccn2)CC1)NCCNc1cccc2ccccc12		Active		> 40	Active	
O=S(=O)(CCCN1CCN(Cc2ccccc2)CC1)NCCNc1cccc2ccccc12				90	Active	Activity [8]: Active; IC50 (Acetylcholinesterase): 160 nM; IC50 (Cholinesterase [5]): 2000 nM; inhibition ([2]; concentration not given here): 43%
Cc1ccccc1S(N)(=O)=O	< 54%		Active			
CC(NCCCS(=O)(=O)NCCNc1cccc2ccccc12)c1ccccc1 (centres undefined)		Active		> 40	Active	
CCN(CC)CCN1C(=O)c2ccccc2S1(=O)=O	< 54%		Active			
O=C1c2ccccc2S(=O)(=O)N1CCCN1CCC(O)CC1	< 54%		Active			
